Measured values as given in the EternaBench riboswitch data.

Tested on: MS2 coat protein
Test: apparent Kd, MS2 coat protein; higher = weaker binding; RNA-MaP array; FMN 200 µM where present
Summary of the method: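 Green signal from SNAP-549-labelled MS2 coat protein was normalised to red-channel RNA signal and to the median Fmax of control clusters. The protein was titrated from 0.7 or 1.5 nM, doubling to 3 µM, without and then with constant ligand, over designs transcribed by stalled E. coli RNA polymerase on Illumina sequencing-chip clusters, in 100 mM Tris-HCl pH 7.5, 80 mM KCl, 4 mM MgCl2, BSA, DTT, yeast tRNA and Tween-20. The apparent Kd is the median of filtered per-cluster binding-curve fits.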

[1] = designed as: ON switch for flavin mononucleotide, no ligand
[2] = ligand present: flavin mononucleotide, designed as: ON switch for flavin mononucleotide
[3] = designed as: OFF switch for flavin mononucleotide, no ligand
[4] = ligand present: flavin mononucleotide, designed as: OFF switch for flavin mononucleotide

Row | Sequence | apparent Kd [1] [nM] | apparent Kd [2] [nM] | apparent Kd [3] [nM] | apparent Kd [4] [nM]
1 | GUUACAUGAGGAUCACCCAUGUAUGUGUGGGAGUAAGUGUCUUAGGAUAUCUAUUAGUUAAAUUAAGAGAAGGAAGAUUGUUGU | 119 | 127 | – | –
2 | GUUAGUUAAGGAUAUACAGGGAGCUGCGGCGUCUCGCCGCAACAUGAGGAUCACCCAUGUAGAAGGUGGCCAUU | – | – | 548 | 586
3 | GUUAUAGGAGGAUAUACAUGAGGAUCACCCAUGUCUCAUCCAUGGCAACGAACCUAUUGUAGAAGGCUUGAAGA | – | – | 28.9 | 113
4 | GUUAUUUAUGUAGGAUAUGCGAGGCGAGCCUAAGCAGAAGGACAUGAGGAUCACCCAUGUAUUGCGGUUUGUGUUCAGAUCGCU | – | – | 27.3 | 84.9
5 | GUUCCACAUGAGGAUCACCCAUGUGAGGAUAUGGAUUCGCUGGCCGUAGCCAGUGGAUCCAGAAGGCGCAUGAU | – | – | 39.9 | 153
6 | GUUCUUCCUGUGAGGAUAUCCAUGUGUCGGUUUGUGGAGAAGGUACAUGAGGAUCACCCAUGUCACCCGCGUUA | – | – | 14.7 | 17.7
7 | GUUGCUUUCCGAGGAUAUUCAGGGCGUGGAUAUACAUGAGGAUCACCCAUGUGGCGGAAGCCUAGGGAGAAGGCGGGCUGCUUC | 41.1 | 20.5 | – | –
8 | GUUGUUUAUGUAGGAUAUGCGAGGCGAGCCUAAGCAGAAGGACAUGAGGAUCACCCAUGUAUUGCGGUCUGCGUUCAGAUCGCU | – | – | 32.4 | 135
9 | GUUUAGUGAGGAUAUGUGGCUUCGAUCGAGCGCGGUCUGCUACAGAAGGCACAUGAGGAUCACCCAUGUUUCUC | – | – | 118 | 424
10 | GUUUCACAUGAGGAUCACCCAUGUGAGGAUAUAGAUUUGUUAACCGUAGUUAAUAGAUCUAGAAGGCGCGUGAU | – | – | 60.7 | 66.1
11 | GUUUCGUGAGGAUAUGUGGCUUCGAUCGUGCGAAAAAGGCUACAGAAGGCACAUGAGGAUCACCCAUGUUCCUC | – | – | 119 | 568
12 | GUUUUCGCAUGAGGAUAUGCUCGCAUUUCAAGAGCAGAAGGUAUGUCUUUAGACAUGAGGAUCACCCAUGUAUUUAUCAUUGAA | 101 | 26.2 | – | –
13 | GUUUUCGCAUGAGGAUAUGCUCGCAUUUCUAGAGCAGAAGGUAUGUCUAUAGACAUGAGGAUCACCCAUGUAUUUAACUUUGAA | 186 | 34.4 | – | –
14 | GUUUUUUGUCAUGUACAUGAGGAACAUGAGGAUCACCCAUGUAGAAGGAAUUUUUUUAAGUUUAGUUAGGAUAUACAUAUAUUG | – | – | 50.6 | 31.9
15 | UAAAAGCUAGGAUAUACAUGAGGAUCACCCAUGUAAUCUCUCACUUACACGGAGGAUCGUAGAAGGAGCACAAA | – | – | 21.7 | 55.6
16 | UAAAAGUGAGGAUAUACAUUAAGGUAAGUCCGGAUGCGAAGACAUGAGGAUCACCCAUGUAGAAGGCACACAAA | – | – | 32.1 | 146
17 | UAAAAGUUAGGAUAUACAUGAGGAUCACCCAUGUCGCGGAACCGCGGCGAUUACUCCUGUAGAAGGAACAUCGU | – | – | 165 | 291
18 | UAAACGUUCUAGAAGGUGCUUUUGUUAAACAAGCAAGGAUAUAGACAUGAGGAUCACCCAUGUCUUUGAGACAUCGACAUACUU | – | – | 8.41 | 9.14
19 | UAAAGACAUGAGGAUCACCCAUGUGAGGAUAUCGGAGGUGACGGAGCGUCGAGUUCGGCGAGAAGGCGCAGGAA | – | – | 81 | 53.9

Row | Sequence | apparent Kd [1] [nM] | apparent Kd [2] [nM] | apparent Kd [3] [nM] | apparent Kd [4] [nM]
20 | UAAAUACAUGAGGAUCACCCAUGUCAAAAGACAUGAGGAUAUGUACAGACUUCGGUCUGUACAGAAGGCAUGAAUA | 652 | 46.7 | – | –
21 | UAAAUGUCAGGAUAUUGUUAAUUUAGUUGUUUGUAUUAGUUCGAGAAGGGACAUGAGGAUCACCCAUGUUGUUU | – | – | 28.9 | 31.1
22 | UAAAUGUGAGGAUAUUCGAUGAACUCGGAGACGAGUUUAUCGGAGAAGGCACAUGAGGAUCACCCAUGUUCCUU | – | – | 22.3 | 225
23 | UAAGGGUAAUGAGGAUAUAACGGGUGACAUGAGGAUCACCCAUGUGGUUUGUUAUGGUCGAGCCGUUAGAAGGCAUUGUAAGCA | – | – | 1070 | 1120
24 | UAAGUUGAGGAGAAGGGAGCACAUGAGGAUCACCCAUGUGGUUCUUUGUGCUCAGGAUAUCCAUGGAGCUCCGUCGAGUUCCAG | – | – | 56.7 | 16.6
25 | UAAUAAUAAUAAUAAUGGACGAUACAUGAGGAUCACCCAUGUAAGGAUAUGCAGUGGAAUACACUGCAGAAGGUACAUACGUCC | – | – | 15.7 | 23
26 | UAAUAAUAAUGAGGAUAUAUACAACAUGAGGAUCACCCAUGUACCCAUGUAGUAGAAGGCAUAUUUUUUGUUAAUAACAUAACU | 53.8 | 32.1 | – | –
27 | UAAUAUUUAUGAUAUUAUUACAUUAGAAGGCUAUACAUGUGGAUACAUGAGGAUCACCCAUGUAUAGAGGAUAUAGACAUAUAU | – | – | 357 | 537
28 | UAAUCGUUGCAGAAGGUUAUUAUUAUAACGUGACACUUAACAUGAGGAUCACCCAUGUUUUUUAUGAAGGAUAUGCAACGGUAG | – | – | 7.07 | 7.29
29 | UAAUGUAUAUAGGAUAUCUAGCUGGAUACAGCUAGAGAAGGAUGUACAUGAGGAUCACCCAUGUAAAUCUCAAU | – | – | 18.3 | 31.2
30 | UAAUUUAUACAGAAGGGAAACAUGAGGAUCACCCAUGACAUGAGGAUCACCCAUGUUUAAUUAUUUCAGGAUAUGUAAAAUAAU | 159 | 70.5 | – | –
31 | UACAGCUUGACAGGAUAUACAUCACUGCGAAAGCAGUGUAUCUUAAUAACAUGAGGAUCACCCAUGUAGAAGGGUCGAGCUGUA | – | – | 19.8 | 35.9
32 | UACAGCUUGACAGGAUAUACAUGACUGCGAAAGCAGUCUAUCUUAAUAACAUGAGGAUCACCCAUGUAGAAGGGUCGAGCUGUA | – | – | 17.6 | 27
33 | UACAUGAGGAUCACCCAUGUUUUGUCGUGUAUGGUAUUUAUCUAGGAUAUCAAUCUAUUAAUUUAUGAGAAGGAGAAUAUUAAU | – | – | 35.5 | 39.7
34 | UACAUGAGGAUCACCCAUGUUUUGUCGUGUAUGGUAUUUAUCUAGGAUAUCAAUGUAUUUAUUUAUGAGAAGGAGAAUAUUAAU | – | – | 41.1 | 39.3
35 | UACAUGAGGAUCACCCAUGUUUUGUCGUGUAUGGUAUUUAUCUAGGAUAUCAUUUUAUCUAGUUAUGAGAAGGAGAAUAUUAAU | – | – | 36.6 | 29.9
36 | UACAUGUGAGGAUAUGUACGAGGCCCUGACGGGUCUCGCAGGCAGAAGGCACAUGAGGAUCACCCAUGUGACCG | – | – | 24.7 | 96.6
37 | UACAUUACUUAGAAGGGAUAUAUAUAAUUUUAGUCAGGAUAUAGAUACAAUACAACAUGAGGACAUGAGGAUCACCCAUGUAUU | 17.9 | 13.4 | – | –
38 | UACCUACAUGAGGAUCACCCAUGUCAGGAUAUGUGCUGAGACGACAUCGACUUUCAGCGUAGAAGGGACCAGGG | – | – | 24.4 | 46.5

Row | Sequence | apparent Kd [1] [nM] | apparent Kd [2] [nM] | apparent Kd [3] [nM] | apparent Kd [4] [nM]
39 | UACCUAUUUAUGGUAUUUCAAUAUGAGGAUAUCAUUUAUUUAUACAUGAGGAUCACCCAUGUUACUGAGAAGGCAUAUUUAAUA | 11.4 | 6.01 | – | –
40 | UACGUACAGAAGUACUCCGGGUCCAGAAGGGACAUGAGGAUCACCCAUGUACCGUUGAUUGCUUGUCAGGAUAUGGACCCGGCC | – | – | 7.29 | 28.5
41 | UACGUUAUACGCAACAUGAGGAUCACCCAUGUUAGCCGAUCACAGGAUAUGUUGGAGCCGGUCGGACAGAAGGGUGAGUUUGCU | 47.9 | 43.3 | – | –
42 | UACUACGCAGGAUAUACAUGAGGAUCACCCAUGUGUCUGCGAUAGGCACGUGAUAUCCGUAGAAGGGUGUAGAU | – | – | 30.4 | 79.5
43 | UACUCGUGUGAGAAGGGACGUAUCUCCAUGAGGGCAGGGCUAUUAGAGAAGUCAGGAUAUCACAUGAGGAUCACCCAUGUGACG | – | – | 8.26 | 10.8
44 | UAGAACCUAGGAUAUACUUGGACCACUAAUGCACAGAUAUAACAUGAGGAUCACCCAUGUAGAAGGAGGAGUAA | – | – | 40.4 | 32.4
45 | UAGAAGUCAGGAUAUGCUGCUCGUCACUUGCGUGAUGAGUAGCAGAAGGGACAUGAGGAUCACCCAUGUAAAGA | – | – | 57.4 | 79.9
46 | UAGAUACAUGAGGAUCACCCAUGUGAGGAUAUCGUUUGUACUAAUCUUUUAGUAUUUUCGAGAAGGCACAUAUA | – | – | 73.9 | 183
47 | UAGAUGGGAGGAUAUACGUAGAUGCAGGUUCGUGUGGUGCUACAUGAGGAUCACCCAUGUAGAAGGCCCGUCUU | – | – | 14.8 | 48.9
48 | UAGAUGGGAGGAUAUACGUAGAUGCAGGUUCGUGUGGUUCUACAUGAGGAUCACCCAUGUAGAAGGCCCGUCUU | – | – | 16.6 | 27.5
49 | UAGGUUUGUAGUUACAUCCCUACACAGGAUAUGGGUAGUUACAUGAGGAUCACCCAUGUUCGAACUCAGAAGGGUGGAUCGUUA | 170 | 13.8 | – | –
50 | UAGUAGGUAGGAUAUACAUGGAUAUACAUUCAUGUGGACCUACAUGAGGAUCACCCAUGUAGAAGGACCUACUA | – | – | 38.1 | 88.9
51 | UAGUAUAAGGGCAUUACACAUGAGGAUCACCCAUGUACGUUAGAGGAUAUGCAUUACAGUUGAACGUAGAAGGUUAGAGAAGGG | – | – | 73.6 | 80.3
52 | UAUAAAACAUAGGAUAUCGAAAUUAUCAUUUAACGAGAAGGAUGAACAUGAGGAUCACCCAUGUGGUAUCAUGG | – | – | 392 | 518
53 | UAUACACAUGAGGAUCACCCAUGUGAGGAUAUGUACAACAACCCGACGGUGUUGUUGUACAGAAGGCACAAAUA | – | – | 80.2 | 59.8
54 | UAUAUAAUAAGAGCUGGAAACUCAACAUGAGGAUCACCCAUGUAGGAUAUCAGCACGAUAAGUGCUGAGAAGGACAACCAGCUC | – | – | 19.9 | 23.3
55 | UAUAUAUAGUAAGGAUAUGUAAUUAGUUUAUAAACAGAAGGUACUGACAUGAGGAUCACCCAUGUUUUAGUGUGGGCAUGUAGA | – | – | 87.7 | 134
56 | UAUAUAUAGUAAGGAUAUGUAAUUAUUUUAUAGACAGAAGGUACUGACAUGAGGAUCACCCAUGUUUUAGUGUGGGCAUGUAGA | – | – | 85.2 | 130
